High-throughput results (PubChem BioAssay)
The list is not random: actives were taken first. Their share in the collection is about 3.4%.
Ecoli rRNA inh: inhibits bacterial ribosomal RNA function over humanized ribosomes; 1.6% of 350,000 active; GFP signal change (wild-type ribosome), % (concentration not given with the values); E. coli WT GFP vs humanized-ribosome RFP mutants, fluorescence, 24 h; hits give low values; DMSO median 0, no signal -100; AID 720706;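 active = significant combined selectivity score with lowered wild-type GFP, culture density cut under 30%, mutant RFP and density less affected; inactive = any of these conditions unmet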
MLL AF4-AF9 inh: blocks AF4 peptide binding to human AF9; AID 651704; inhibition, % at 10 µM; 0.47% of 350,000 active; AlphaScreen, biotin-AF4 peptide binding to FLAG-AF9;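 active = every replicate reaching a set inhibition limit, whatever the replicate mean, cut at about 25% in these data; inconclusive = mean inhibition reaches that limit but some replicates miss it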;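 note: 0% = plate neutral control median and 100% = total signal loss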
SIRT5 inh: inhibitors of human sirtuin-5 desuccinylase. inhibition, % at 15 µM. AID 652115. Purified SirT5, succinyl-peptide AMC, trypsin-coupled fluorescence. 1.1% of 330,000 active. Q9NXA8; in the data active = inhibition above about 15%; inconclusive = no clear call, values can overlap the other calls
ERAP1 HTS inh: blocks human ERAP1 aminopeptidase activity | inhibition, % at 10.7 µM | AID 652197 | Q9NZ08 | recombinant ERAP1, Leu-AMC fluorescence, 60 min | 0.15% of 340,000 active;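 active = mean replicate inhibition of at least 30%, or all replicates individually reaching that 30% level; inactive = mean below 30% and not every replicate reaching it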;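 note: 0% = neutral control wells and 100% = L-leucinethiol positive control wells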
Target sequence (Q9NZ08 whole entry, looked up): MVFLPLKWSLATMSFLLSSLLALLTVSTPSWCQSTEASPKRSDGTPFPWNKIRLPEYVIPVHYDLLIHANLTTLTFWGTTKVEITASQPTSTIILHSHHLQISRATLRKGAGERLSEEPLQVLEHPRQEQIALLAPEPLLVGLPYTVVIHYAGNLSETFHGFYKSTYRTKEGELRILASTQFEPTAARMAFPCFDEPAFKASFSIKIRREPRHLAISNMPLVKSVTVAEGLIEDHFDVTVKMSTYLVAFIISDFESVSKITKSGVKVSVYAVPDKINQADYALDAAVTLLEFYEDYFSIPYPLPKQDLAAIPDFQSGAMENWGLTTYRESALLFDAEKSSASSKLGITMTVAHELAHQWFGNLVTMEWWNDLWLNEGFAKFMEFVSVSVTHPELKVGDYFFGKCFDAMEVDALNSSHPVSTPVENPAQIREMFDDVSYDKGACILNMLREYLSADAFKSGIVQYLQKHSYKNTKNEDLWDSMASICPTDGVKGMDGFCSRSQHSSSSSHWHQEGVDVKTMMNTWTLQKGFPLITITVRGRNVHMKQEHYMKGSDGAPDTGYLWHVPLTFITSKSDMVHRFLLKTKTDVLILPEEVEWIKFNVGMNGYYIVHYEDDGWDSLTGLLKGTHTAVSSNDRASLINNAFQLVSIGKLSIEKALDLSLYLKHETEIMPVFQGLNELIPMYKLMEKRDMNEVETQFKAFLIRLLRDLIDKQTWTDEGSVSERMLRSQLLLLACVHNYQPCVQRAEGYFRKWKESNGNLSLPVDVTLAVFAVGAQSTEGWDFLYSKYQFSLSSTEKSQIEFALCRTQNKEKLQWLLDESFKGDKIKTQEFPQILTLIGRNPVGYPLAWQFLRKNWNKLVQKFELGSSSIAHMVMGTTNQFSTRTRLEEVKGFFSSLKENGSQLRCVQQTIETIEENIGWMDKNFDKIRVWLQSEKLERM
S100A4 MyoIIA: blocks human S100A4 binding to myosin IIA peptide; inhibition, % at 10.7 µM; P26447; 0.14% of 360,000 active; S100A4/TAMRA-MyoIIA peptide fluorescence polarization; AID 652163;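 active = mean inhibition of at least 70% across replicates, with every replicate also reaching that level; inconclusive = mean inhibition reaches 70% but some replicates fall short; inactive = mean inhibition below 70%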
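Material: S100A4 monomer protein / Buffer or medium: 50 mM HEPES pH 7.2, 10 mM CaCl2, 100 mM KCl / Times: 5 min incubation before reading / Benchmarks: neutral control DMSO, positive control TFP / Reagent: labelled myosin peptide probe, 5 nM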
E-sel inducer: E-selectin induction on HUVECs | P16581 | HUVEC E-selectin immunofluorescence imaging; normalized: neutral wells 0, TNF-alpha wells 100 | activation, % at 7.58 µM | 0.37% of 260,000 active;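 active = mean E-selectin-positive cell signal at least 10% of the positive control, reached in at least 60% of replicates, without over 20% cell loss; inconclusive = no rule given, readout overlaps actives, possibly toxicity-flagged; inactive = the rest, including those meeting only one limit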
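Assay system: HUVEC, human umbilical vein endothelial cells / Amount: 3,000 HUVEC/well / Controls: TNF-alpha positive control, DMSO neutral control / Compound dosing: single concentration / Medium: EGM-2 over gelatin coat / Evaluation: percent E-selectin-positive cells / Signal: immunofluorescence imaging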
AID977621: growth inhibition of wild-type GFP E. coli, dose response, H69 mutant RFP, cherry-pick | AID 977621 | E. coli wild-type GFP strain growth, fluorescence, 24 h | activity change, negative = inhibition at 50 µM | shares compounds with Ecoli rRNA inh | 1,900 tested, under 10 active;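 active = Wild-type ribosome reporter drop at least double the humanized mutant ribosome reporter drop, growth loss under a set limit; inconclusive = no clear call, values can overlap the other calls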;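 note: wild-type GFP and H69 mutant RFP strains grown together 50/50 in each well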
AID977628: growth of wild-type and h24-humanized E. coli strains – h24 mutant RFP vs wild-type GFP, cherry-pick, dose response; shares compounds with Ecoli rRNA inh; E. coli WT GFP strain growth, fluorescence, 24 h; activity change, negative = inhibition at 50 µM; 1,900 tested, under 10 active;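 active = compound lowering the normal-ribosome reporter at least twice as much as the humanized-ribosome reporter, growth loss under a set limit; inconclusive = no clear call, values can overlap the other calls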;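 note: wild-type GFP and h24 humanized RFP strains co-cultured 1 to 1 per well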
The depositor's hits bear a star; ? = inconclusive; · = not tested or not shown.

SMILES	Ecoli rRNA inh	MLL AF4-AF9 inh	SIRT5 inh	ERAP1 HTS inh	S100A4 MyoIIA	E-sel inducer	AID977621	AID977628
O=C(CC1CC1)N1[C@@H]2CN(S(=O)(=O)c3ccccc3)c3ccccc3[C@@H]2[C@@H]1CO	-1.1	-2.2	2.3	-2.0	5.5	0.7	·	·
COCC(=O)N1C[C@H]2[C@@H](c3ccccc31)[C@@H](CO)N2Cc1ccccc1F	1.6	-16.8	0.6	3.1	2.6	0.1	·	·
C[C@H](CO)N1C[C@H](C)[C@H](CN(C)S(=O)(=O)c2cccs2)Oc2c(NC(=O)Nc3cccc4ccccc34)cccc2C1=O	-1.8	-0.5	1.3	0.2	7.4	-0.1	·	·
C[C@H]1CN([C@@H](C)CO)C(=O)Cc2cc(NC(=O)Nc3ccc(C(F)(F)F)cc3)ccc2O[C@@H]1CN(C)C(=O)Nc1ccc2c(c1)OCO2	-3.3	5.7	13.6	0.3	-33.1	3.1	·	·
CC1(C(=O)NS(=O)(=O)c2cccs2)CCN1C(=O)C1(c2ccc(Cl)cc2)CCC1 (centres undefined)	-32.5*	-2.2	-2.0	2.0	-1.1	-0.2	-21.9	·
CCC1(CC)Cc2ccccc2-c2nc(NCCCO)[nH]c(=O)c21	-2.7	-9.5	-6.1	-1.2	0.5	0.9	·	·
CCCC(=O)Nc1cccc(C(=O)Nc2ccccc2OCC)c1	-27.4*	-1.8	-2.5	0.9	-1.5	-1.4	0.936	-9.01
COc1ccc(CNC(=O)c2nc(S(=O)(=O)Cc3ccccc3)ncc2Cl)cc1	-16.2*	-3.3	20.6*	-2.0	-2.3	0.3	-2.74	-4.79
Cc1ccccc1CSc1nnc(-c2ccncc2)o1	-18.9*	0.8	1.5	-2.6	-0.6	7.5	·	?
CCC(=O)Nc1ccc2c(c1)C(=O)N(C)C[C@@H](OC)[C@@H](C)CN(C(=O)c1ccc(F)cc1)[C@@H](C)CO2	2.2	-1.3	2.3	-0.7	2.3	-0.2	·	·
CC(C)NC(=O)Nc1ccc2c(c1)CC(=O)N(C)C[C@@H](C)[C@H](CN(C)C(=O)NC(C)C)O2	-2.5	·	·	·	·	·	·	·
O=C(O)CC(CC(=O)Nc1ccc(Oc2ccccc2)cc1)c1ccccc1 (centres undefined)	-26.9*	-3.5	-2.0	-8.3	3.1	·	-18.8	-22.5
Cc1cc(C)c2c3c(c(-c4ccccc4)n2n1)c(=O)n(C)c(=O)n3C	12.9	-2.0	-6.4	·	-0.1	-0.7	·	·
CCS(=O)(=O)NCC[C@@H]1CC[C@@H](NC(=O)C2CCC2)[C@H](CO)O1	-1.1	-0.7	0.5	3.7	3.4	0.5	·	·
C[C@H](CO)N1C[C@H](C)[C@@H](CN(C)C(=O)CCCN(C)C)OCCCC[C@H](C)Oc2ccc(NC(=O)Nc3cccc4ccccc34)cc2C1=O	-1.6	16.1	2.6	0.4	-29.4	0.1	-7.84	?
O=C(CSCc1cnn(-c2ccccc2)c1-n1cccc1)NCc1cccnc1	-25.1*	-0.3	-2.3	-4.3	3.2	5.3	8.33	-2.9
CCS(=O)(=O)Nc1cccc(C2=NN(C(C)=O)C(c3cccs3)C2)c1 (centres undefined)	20.2	-0.2	-0.6	-2.0	0.8	·	·	·
COc1cc2ccccc2cc1C(=O)NCC(c1cccs1)N(C)C (centres undefined)	-24.0*	4.7	-3.8	-4.9	-3.8	·	?	-3.86
COc1ccc(OC)c(CN2CCCC(C(=O)c3ccccc3SC)C2)c1 (centres undefined)	-18.4*	·	-2.1	-9.1	-4.5	·	·	?
COc1ccc2c3c(n(C)c2c1)[C@H](CO)N(Cc1ccncc1)CC31CN(C(=O)NC(C)C)C1	1.2	-2.9	·	·	·	-0.1	·	·
O=C(COc1cccc(NC(=O)c2cccs2)c1)c1ccc(F)cc1	-16.2	-0.8	5.4	2.8	-3.7	·	·	·
CO[C@H]1CN(C)C(=O)c2cc(NC(=O)Nc3cccc(F)c3)ccc2OC[C@H](C)N(C(C)=O)C[C@@H]1C	-3.1	1.4	2.3	-1.5	0.9	-0.2	·	·
